Measurements pooled from the literature.
Each line is one published result; the experiments were not run side by side.
Target: Serine/threonine-protein kinase MAK (MAK, Homo sapiens, UniProt P20794)
One construct used (P20794 1-623): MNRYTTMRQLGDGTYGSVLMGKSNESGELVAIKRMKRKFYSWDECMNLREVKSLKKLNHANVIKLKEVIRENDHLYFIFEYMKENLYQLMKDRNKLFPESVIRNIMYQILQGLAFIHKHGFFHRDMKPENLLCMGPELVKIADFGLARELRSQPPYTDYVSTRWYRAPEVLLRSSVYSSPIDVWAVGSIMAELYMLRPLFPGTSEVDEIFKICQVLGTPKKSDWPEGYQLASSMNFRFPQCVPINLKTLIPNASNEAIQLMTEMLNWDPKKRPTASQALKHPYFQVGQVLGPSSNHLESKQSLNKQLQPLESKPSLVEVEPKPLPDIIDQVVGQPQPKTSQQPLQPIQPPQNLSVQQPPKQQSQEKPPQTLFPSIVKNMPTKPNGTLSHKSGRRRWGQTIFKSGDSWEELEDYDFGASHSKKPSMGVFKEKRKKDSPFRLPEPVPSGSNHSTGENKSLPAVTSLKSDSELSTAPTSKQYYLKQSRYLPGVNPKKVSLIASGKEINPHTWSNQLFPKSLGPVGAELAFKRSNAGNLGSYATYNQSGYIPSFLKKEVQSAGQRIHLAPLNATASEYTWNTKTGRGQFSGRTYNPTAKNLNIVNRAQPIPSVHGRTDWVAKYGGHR

SMILES	assay	conditions	endpoint	result
Cc1ccc(C(=O)NCc2ccsc2)cc1C#Cc1cn(C(C)C)c2ncnc(N)c12	enzyme activity, inhibitor	1 µM	activity vs control	120%
Cc1ccc(C(=O)Nc2ccc(CN3CCN(C)CC3)c(C(F)(F)F)c2)cc1C#Cc1cnc2cccnn12	enzyme activity	23.5 nM	remaining activity	93%
CN1CC(Oc2cnc(C#N)cc2-c2ccn3nc(NC(=O)C4CC4)cc3c2)C1	enzyme activity, inhibitor	1 µM	inhibition	3%
CC(C)CC(=O)N1CCc2nc(-c3ccc(Br)cc3)nc(N(C)Cc3ccccc3)c2C1	cell-free assay, competition with immobilised ligand	0.1 µM	remaining binding	99%
O=C(Nc1cnn(-c2csc(C(=O)NC3COC3)c2)c1)Nc1c(F)cccc1Cl	enzyme activity, inhibitor	5 µM	remaining activity	97.6%
NS(=O)(=O)c1cc(NC(=O)C2(c3ccccc3Cl)CC2)ccc1Oc1cccc(Cl)c1	binding, competition with immobilised ligand	1 µM	remaining binding	89%
Nc1ncnc2occ(-c3ccc(NC(=O)Nc4cc(C(F)(F)F)ccc4F)cc3)c12	cell-free assay	20 µM	remaining signal	7.9%
Cc1sc(C(=O)NC2COC2)cc1-n1cc(NC(=O)Nc2c(F)cccc2Cl)cn1	enzyme activity, inhibitor	10 µM	remaining activity	120%
